Experimental findings from ChEMBL document CHEMBL1140895, “Synthesis of antisense oligonucleotides containing 2'-O-psoralenylmethoxyalkyl adenosine for photodynamic regulation of point mutations in RNA” (Bioorg Med Chem, 2009) are described below.

Experiment [1] in a line: Binding affinity to oligoribonucleotide ORN-U assessed as thermal stability by UV melting study. The method in brief:
(§1)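 Duplex melting curves were recorded by UV absorbance with temperature ramped at 1.0 °C/min. Each oligonucleotide was at 2.0 µM in 100 mM phosphate buffer (pH 7.0) containing 0.1 M NaCl.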

Experiment [2] in a line: Binding affinity to oligoribonucleotide ORN-G assessed as thermal stability by UV melting study. A digest of the protocol:
as §1

A short description of experiment [3]: Binding affinity to oligoribonucleotide ORN-U assessed as formation of stable A form like duplex with ORN-U by UV spectroscopy.
Experiment [4] can be described thus: Binding affinity to oligoribonucleotide ORN-U assessed as intercalation by fluorescence spectroscopy.
A short description of experiment [5]: Binding affinity to oligoribonucleotide ORN-U assessed as photo-cross-linking efficiency with ORN-U after UVA irradiation of 1 min by time course photo cross linking study.
Experiment [6] can be described thus: Binding affinity to oligoribonucleotide ORN-U assessed as photo cross linking activity by reversed phase HPLC. A digest of the protocol:
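Equimolar 2′-Ps-oligo and ORN (2.0 µM each) were denatured at 85 °C for 5 min and slowly cooled to 37 °C in 100 mM sodium phosphate (pH 7.0) with 0.1 M NaCl. Samples were irradiated with UVA (365 nm transilluminator, 1.6 mW/cm²) and analysed by C18 reversed-phase HPLC (TEAA pH 7.0/acetonitrile gradient, 40 °C oven) to follow intact ORN and cross-linked product.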

Experiment [7] in a line: Binding affinity to oligoribonucleotide ORN-G assessed as photo-cross-linking efficiency with ORN-G after UVA irradiation of 1 min by time course photo cross linking study.
Experiment [8] can be described thus: Binding affinity to oligoribonucleotide ORN-U assessed as photo-cross-linking efficiency with ORN-U after UVA irradiation of 120 min by time course photo cross linking study.

Calls of active or inactive are those of the source. The calls are words filed in the database; no cut-off is given here.

Regarding `Cc1oc2c(C)c3oc(=O)cc(C)c3cc2c1COCCCCO[C@@H]1[C@H](OP(=O)(O)OC[C@H]2O[C@@H](n3ccc(N)nc3=O)C[C@@H]2OP(=O)(O)OC[C@H]2O[C@@H](n3cnc4c(N)ncnc43)C[C@@H]2OP(=O)(O)OC[C@H]2O[C@@H](n3cnc4c(=O)[nH]c(N)nc43)C[C@@H]2OP(=O)(O)OC[C@H]2O[C@@H](n3ccc(N)nc3=O)C[C@@H]2OP(=O)(O)OC[C@H]2O[C@@H](n3cc(C)c(=O)[nH]c3=O)C[C@@H]2OP(=O)(O)OC[C@H]2O[C@@H](n3ccc(N)nc3=O)C[C@@H]2OP(=O)(O)OC[C@H]2O[C@@H](n3ccc(N)nc3=O)C[C@@H]2O)[C@@H](COP(=O)(O)O[C@H]2C[C@H](n3cnc4c(N)ncnc43)O[C@@H]2COP(=O)(O)O[C@H]2C[C@H](n3ccc(N)nc3=O)O[C@@H]2COP(=O)(O)O[C@H]2C[C@H](n3ccc(N)nc3=O)O[C@@H]2COP(=O)(O)O[C@H]2C[C@H](n3cnc4c(=O)[nH]c(N)nc43)O[C@@H]2COP(=O)(O)O[C@H]2C[C@H](n3ccc(N)nc3=O)O[C@@H]2COP(=O)(O)O[C@H]2C[C@H](n3cnc4c(N)ncnc43)O[C@@H]2COP(=O)(O)O[C@H]2C[C@H](n3cc(C)c(=O)[nH]c3=O)O[C@@H]2CO)O[C@H]1n1cnc2c(N)ncnc21`, the results for the Tm in experiment [1] and in experiment [2] were 64 °C and 60.2 °C, respectively. In addition, the outcome in experiment [3] and in experiment [4] was Active.
Regarding `Cc1oc2c(C)c3oc(=O)cc(C)c3cc2c1COCCCO[C@@H]1[C@H](OP(=O)(O)OC[C@H]2O[C@@H](n3ccc(N)nc3=O)C[C@@H]2OP(=O)(O)OC[C@H]2O[C@@H](n3cnc4c(N)ncnc43)C[C@@H]2OP(=O)(O)OC[C@H]2O[C@@H](n3cnc4c(=O)[nH]c(N)nc43)C[C@@H]2OP(=O)(O)OC[C@H]2O[C@@H](n3ccc(N)nc3=O)C[C@@H]2OP(=O)(O)OC[C@H]2O[C@@H](n3cc(C)c(=O)[nH]c3=O)C[C@@H]2OP(=O)(O)OC[C@H]2O[C@@H](n3ccc(N)nc3=O)C[C@@H]2OP(=O)(O)OC[C@H]2O[C@@H](n3ccc(N)nc3=O)C[C@@H]2O)[C@@H](COP(=O)(O)O[C@H]2C[C@H](n3cnc4c(N)ncnc43)O[C@@H]2COP(=O)(O)O[C@H]2C[C@H](n3ccc(N)nc3=O)O[C@@H]2COP(=O)(O)O[C@H]2C[C@H](n3ccc(N)nc3=O)O[C@@H]2COP(=O)(O)O[C@H]2C[C@H](n3cnc4c(=O)[nH]c(N)nc43)O[C@@H]2COP(=O)(O)O[C@H]2C[C@H](n3ccc(N)nc3=O)O[C@@H]2COP(=O)(O)O[C@H]2C[C@H](n3cnc4c(N)ncnc43)O[C@@H]2COP(=O)(O)O[C@H]2C[C@H](n3cc(C)c(=O)[nH]c3=O)O[C@@H]2CO)O[C@H]1n1cnc2c(N)ncnc21`, the Tm was 62.7 °C in experiment [1] and 58.8 °C in experiment [2]. In addition, the outcome in experiment [3], in experiment [4] and in experiment [6] was Active. The photo-cross-linking efficiency in experiment [5] worked out at 50%; in experiment [7] it was 9%.
`Cc1cn([C@H]2C[C@H](OP(=O)(O)OC[C@H]3O[C@@H](n4cnc5c(N)ncnc54)C[C@@H]3OP(=O)(O)OC[C@H]3O[C@@H](n4ccc(N)nc4=O)C[C@@H]3OP(=O)(O)OC[C@H]3O[C@@H](n4cnc5c(=O)[nH]c(N)nc54)C[C@@H]3OP(=O)(O)OC[C@H]3O[C@@H](n4ccc(N)nc4=O)C[C@@H]3OP(=O)(O)OC[C@H]3O[C@@H](n4ccc(N)nc4=O)C[C@@H]3OP(=O)(O)OC[C@H]3O[C@@H](n4cnc5c(N)ncnc54)C[C@@H]3OP(=O)(O)OC[C@H]3O[C@@H](n4cnc5c(N)ncnc54)C[C@@H]3OP(=O)(O)OC[C@H]3O[C@@H](n4ccc(N)nc4=O)C[C@@H]3OP(=O)(O)OC[C@H]3O[C@@H](n4cnc5c(N)ncnc54)C[C@@H]3OP(=O)(O)OC[C@H]3O[C@@H](n4cnc5c(=O)[nH]c(N)nc54)C[C@@H]3OP(=O)(O)OC[C@H]3O[C@@H](n4ccc(N)nc4=O)C[C@@H]3OP(=O)(O)OC[C@H]3O[C@@H](n4cc(C)c(=O)[nH]c4=O)C[C@@H]3OP(=O)(O)OC[C@H]3O[C@@H](n4ccc(N)nc4=O)C[C@@H]3OP(=O)(O)OC[C@H]3O[C@@H](n4ccc(N)nc4=O)C[C@@H]3O)[C@@H](CO)O2)c(=O)[nH]c1=O`: the Tm in experiment [1] was 67.3 °C; in experiment [2] it was 58.9 °C.
As for `Cc1oc2c(C)c3oc(=O)cc(C)c3cc2c1CO[C@@H]1[C@H](OP(=O)(O)OC[C@H]2O[C@@H](n3ccc(N)nc3=O)C[C@@H]2OP(=O)(O)OC[C@H]2O[C@@H](n3cnc4c(N)ncnc43)C[C@@H]2OP(=O)(O)OC[C@H]2O[C@@H](n3cnc4c(=O)[nH]c(N)nc43)C[C@@H]2OP(=O)(O)OC[C@H]2O[C@@H](n3ccc(N)nc3=O)C[C@@H]2OP(=O)(O)OC[C@H]2O[C@@H](n3cc(C)c(=O)[nH]c3=O)C[C@@H]2OP(=O)(O)OC[C@H]2O[C@@H](n3ccc(N)nc3=O)C[C@@H]2OP(=O)(O)OC[C@H]2O[C@@H](n3ccc(N)nc3=O)C[C@@H]2O)[C@@H](COP(=O)(O)O[C@H]2C[C@H](n3cnc4c(N)ncnc43)O[C@@H]2COP(=O)(O)O[C@H]2C[C@H](n3ccc(N)nc3=O)O[C@@H]2COP(=O)(O)O[C@H]2C[C@H](n3ccc(N)nc3=O)O[C@@H]2COP(=O)(O)O[C@H]2C[C@H](n3cnc4c(=O)[nH]c(N)nc43)O[C@@H]2COP(=O)(O)O[C@H]2C[C@H](n3ccc(N)nc3=O)O[C@@H]2COP(=O)(O)O[C@H]2C[C@H](n3cnc4c(N)ncnc43)O[C@@H]2COP(=O)(O)O[C@H]2C[C@H](n3cc(C)c(=O)[nH]c3=O)O[C@@H]2CO)O[C@H]1n1cnc2c(N)ncnc21`, the photo-cross-linking efficiency in experiment [5] was 3%. The Activity in experiment [8] stood at 35%.
Take `Cc1oc2c(C)c3oc(=O)cc(C)c3cc2c1COCCO[C@@H]1[C@H](OP(=O)(O)OC[C@H]2O[C@@H](n3ccc(N)nc3=O)C[C@@H]2OP(=O)(O)OC[C@H]2O[C@@H](n3cnc4c(N)ncnc43)C[C@@H]2OP(=O)(O)OC[C@H]2O[C@@H](n3cnc4c(=O)[nH]c(N)nc43)C[C@@H]2OP(=O)(O)OC[C@H]2O[C@@H](n3ccc(N)nc3=O)C[C@@H]2OP(=O)(O)OC[C@H]2O[C@@H](n3cc(C)c(=O)[nH]c3=O)C[C@@H]2OP(=O)(O)OC[C@H]2O[C@@H](n3ccc(N)nc3=O)C[C@@H]2OP(=O)(O)OC[C@H]2O[C@@H](n3ccc(N)nc3=O)C[C@@H]2O)[C@@H](COP(=O)(O)O[C@H]2C[C@H](n3cnc4c(N)ncnc43)O[C@@H]2COP(=O)(O)O[C@H]2C[C@H](n3ccc(N)nc3=O)O[C@@H]2COP(=O)(O)O[C@H]2C[C@H](n3ccc(N)nc3=O)O[C@@H]2COP(=O)(O)O[C@H]2C[C@H](n3cnc4c(=O)[nH]c(N)nc43)O[C@@H]2COP(=O)(O)O[C@H]2C[C@H](n3ccc(N)nc3=O)O[C@@H]2COP(=O)(O)O[C@H]2C[C@H](n3cnc4c(N)ncnc43)O[C@@H]2COP(=O)(O)O[C@H]2C[C@H](n3cc(C)c(=O)[nH]c3=O)O[C@@H]2CO)O[C@H]1n1cnc2c(N)ncnc21`: the Tm in experiment [1] was 63.1 °C; in experiment [2] it was 59.1 °C. Moreover, the outcome in experiment [3], in experiment [4] and in experiment [6] was Active. Further, the photo-cross-linking efficiency in experiment [5] came to 75%; in experiment [7] it was 7%.
